Experimental data collected from several papers.
Compare with care: the assays were run in different laboratories.

Compound	target or system	test	system	setting	measurement	value
Cc1ncsc1-c1ccc(CNC(=O)[C@@H]2C[C@@H](O)CN2C(=O)[C@@H](NC(=O)COCCOCCn2cc(COc3ccc(-c4nc5cc(-c6ccccc6)ccn5c4Nc4ccc(C(=O)O)cc4)cc3)nn2)C(C)(C)C)cc1	MCF7	cell growth or viability	–	72 h	CC50	74 µM
N[C@H](COCC(=O)N1CCC[C@H](C(=O)NCc2nc(-c3ccc(C(F)(F)F)cc3)cs2)C1)c1ccccc1	–	metabolic stability	male Sprague-Dawley rat, liver microsomes	0.5 µM	microsomal CLint	84 µL/min/mg
CC[C@@H](C)[C@@H](N)C(=O)OC[C@H]1O[C@@](C#N)(c2ccc3c(N)ncnn23)[C@H](O)[C@@H]1O	HEp-2	cell growth or viability, CCK-8	–	5 days	CC50	> 100 µM
COCC(=O)N1CCC[C@H](C(=O)NCc2nc(-c3ccc(NC4CCC4)nc3)cs2)C1	–	metabolic stability	male Sprague-Dawley rat, liver microsomes	0.5 µM	microsomal CLint	65 µL/min/mg
COc1ccc2c(c1)CN(C(=O)CCN1CCC(Cc3ccccc3)CC1)CC[S@@+]2[O-]	–	–	male human, plasma	intravenous, 0.05 mg/kg, healthy volunteers	clearance	203 mL/min
N#C[C@@]1(c2ccc3c(N)ncnn23)O[C@H](COC(=O)C2CCCCC2)[C@@H](O)[C@H]1O	HEp-2	cell growth or viability, CCK-8	–	5 days	CC50	44.7 µM
Nc1ccn([C@@H]2O[C@H](CO)[C@@H](O)C2(F)F)c(=O)n1	MCF7	cell growth or viability, MTT	–	0.625 µg/mL, 48 h	viability	68.6%
CC(C)C(=O)OC[C@H]1O[C@@](C#N)(c2ccc3c(N)ncnn23)[C@H](O)[C@@H]1O	HEp-2	cell growth or viability, CCK-8	–	5 days	CC50	81.6 µM
O=C(NCc1nc(-c2ccccc2)cs1)[C@H]1CCCN(C(=O)COCC(F)F)C1	–	metabolic stability	human, liver microsomes	0.5 µM	microsomal CLint	18 µL/min/mg
CCc1cc(=O)oc2cc(OC(CC)C(=O)c3ccccc3)ccc12 (stereo not drawn)	TZM-bl	cell growth or viability, resazurin	–	–	CC50	> 12.5 µM
CCOCC(=O)N1CCC[C@H](C(=O)NCc2nc(-c3ccc(C)nc3)cs2)C1	–	metabolic stability	male Sprague-Dawley rat, hepatocytes	0.5 µM	scaled CLint	27 mL/min/kg
CC(C)[C@@H](N)C(=O)OC[C@H]1O[C@@](C#N)(c2ccc3c(N)ncnn23)[C@H](O)[C@@H]1O	HEp-2	cell growth or viability, CCK-8	–	5 days	CC50	> 100 µM
